The values that follow come from PubChem BioAssay.

Experiment [1] can be described thus: reducers of endogenous Her2 protein level, primary screen, SKBR3 breast tumor cells, AlphaScreen, ATP viability (AID 461;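 active = Her2 level under about 52% in both replicate screens, with viability over 70% of control, limit read from the data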;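 for Her2 level: lower value means less Her2 protein in the cells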;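 for viability: percent of carrier control wells set as 100% viability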). The conditions noted are these: 18-24 h, measured here: SKBR3 viability, ATP luminescence, at 10 µM. For orientation: In Alpha technology, singlet oxygen from a donor bead excites a nearby acceptor bead.
Experiment [2] addresses Receptor tyrosine-protein kinase erbB-2 (Homo sapiens) (UniProt P04626). The experiment is described as above. The following applies: 18-24 h, at 10 µM, stronger effect = lower value.
Experiment [3] can be described thus: SK-BR-3 cell growth inhibitors, pilot screen, 24 h, human (AID 572;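 active = viability at or below 10% of carrier control in both of two separate runs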;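 note: compound exposure lasted between 18 and 24 h rather than exactly 24 h; 100% = carrier-treated control wells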). The conditions noted are these: SK-BR-3 viability, CellTiter-Glo luminescence, at 10 µM, stronger effect = lower value. A general note: In ATP-based viability assays light output follows the ATP content of the culture.
A short description of experiment [4]: HUVEC growth inhibition – cell-based, human, primary screen (AID 575;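 active = viability at or below 30% in both replicate assays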;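 note: 100% = median of untreated cell wells with 0.1% DMSO on each plate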). The following applies: HUVEC proliferation, CellTiter-Glo luminescence, 72 h; at 10 µM; stronger effect = lower value. The procedure, abridged:
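Material: primary human umbilical vein endothelial cells / Schedule: 72 h exposure, 37 °C, 5% CO2, 30 min RT equilibration / Signal: ATP-based CellTiter-Glo luminescent read / Read-out basis: percent of median DMSO-control luminescence / Control set: 32 DMSO-only cell-control wells (high), 32 MePR drug-control wells (low) per plate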

Experiment [5] in a line: growth inhibitors of H69AR lung tumor, primary screen, human, duplicate replicates (AID 580).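 Note: 100% = mean luminescence of untreated wells and 0% = no signal.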 The conditions noted are these: H69AR lung tumor cells viability, ATP luminescence, 72 h; at 10 µM; stronger effect = lower value.
A short description of experiment [6]: reversal of MRP1-mediated doxorubicin resistance, pilot screen, H69AR cells, doxorubicin co-treatment (AID 601;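 active = viability loss from added drug above about 55%, and viability with drug at most 40%, in both replicates, limit read from the data, passing the limit was not always enough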). The conditions noted are these: CellTiter-Glo, 72 h, at 10 µM; for differential viability (reversal): stronger effect = higher value.
The nature of experiment [7]: 384-well plate pilot, post-Golgi transport modulator project, inhibition of yeast transport mutant growth (AID 636; in the data active = inhibition above about 31%). The conditions noted are these: absorbance 615 nm, about 18 h, stronger effect = higher value.
A short description of experiment [8]: growth suppression of yeast trafficking mutant, preliminary HTS, modulators of trafficking downstream of Golgi apparatus project, 1536-format plate, OD 615 nm (AID 637; in the data active = inhibition above about 30%). The conditions noted are these: yeast transport mutant growth, absorbance 615 nm, 18 h; stronger effect = higher value.
[9] abbreviates: H69AR cells + 2 uM doxorubicin, measured here: viability with 2 uM doxorubicin, stronger effect = lower value.
The mark [10] stands for this setting: H69AR cells, compound alone cytotoxicity.

The source made the active and inactive calls.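 Rule for the calls, unless noted: active = viability at or under a set limit in both replicates, limit being median viability minus 3 SD (cut at about 48% in these data, passing the limit was not always enough); inconclusive = at or under the limit in just one replicate; inactive = at or above the limit in both replicates.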

Chain of Receptor tyrosine-protein kinase erbB-2 (Homo sapiens) (P04626 whole entry, looked up): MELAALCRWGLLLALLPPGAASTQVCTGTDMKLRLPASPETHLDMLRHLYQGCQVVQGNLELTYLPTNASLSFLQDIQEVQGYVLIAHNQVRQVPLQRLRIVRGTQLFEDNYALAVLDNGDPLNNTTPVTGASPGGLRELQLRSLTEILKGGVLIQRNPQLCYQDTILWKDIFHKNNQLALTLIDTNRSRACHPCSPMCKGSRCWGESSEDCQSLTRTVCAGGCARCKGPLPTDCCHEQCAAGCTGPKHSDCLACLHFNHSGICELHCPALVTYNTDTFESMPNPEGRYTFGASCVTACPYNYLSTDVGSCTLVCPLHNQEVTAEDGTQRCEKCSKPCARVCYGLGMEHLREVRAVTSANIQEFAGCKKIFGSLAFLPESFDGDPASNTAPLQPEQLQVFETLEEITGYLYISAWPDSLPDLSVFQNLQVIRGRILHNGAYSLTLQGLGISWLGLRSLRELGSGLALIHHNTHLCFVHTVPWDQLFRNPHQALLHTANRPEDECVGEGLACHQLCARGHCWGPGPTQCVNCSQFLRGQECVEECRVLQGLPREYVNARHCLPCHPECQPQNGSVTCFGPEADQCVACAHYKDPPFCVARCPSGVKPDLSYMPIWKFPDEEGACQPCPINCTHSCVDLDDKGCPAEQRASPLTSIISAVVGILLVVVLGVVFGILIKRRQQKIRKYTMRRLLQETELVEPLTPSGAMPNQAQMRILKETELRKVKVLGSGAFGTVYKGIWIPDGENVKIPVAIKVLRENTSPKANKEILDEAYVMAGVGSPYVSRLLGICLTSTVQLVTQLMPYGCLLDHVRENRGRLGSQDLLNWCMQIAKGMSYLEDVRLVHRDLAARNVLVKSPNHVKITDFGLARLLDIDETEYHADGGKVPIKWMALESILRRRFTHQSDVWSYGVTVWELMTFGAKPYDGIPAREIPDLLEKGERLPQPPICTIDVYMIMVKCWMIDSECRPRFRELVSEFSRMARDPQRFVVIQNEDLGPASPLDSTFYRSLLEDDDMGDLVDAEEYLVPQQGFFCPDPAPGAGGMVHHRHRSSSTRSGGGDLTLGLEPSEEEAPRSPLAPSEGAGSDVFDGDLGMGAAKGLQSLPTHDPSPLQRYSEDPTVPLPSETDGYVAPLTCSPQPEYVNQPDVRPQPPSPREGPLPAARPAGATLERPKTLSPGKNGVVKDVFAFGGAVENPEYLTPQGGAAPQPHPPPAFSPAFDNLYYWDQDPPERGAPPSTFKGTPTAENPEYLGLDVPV

A word on the viability: it is a read-out of living cells in per cent, often relative to untreated cells. In general, inhibition refers to the drop in the measured response relative to a control, in per cent. As for `CCCc1c(O)nc(SCC(=O)NCCc2ccc(OC)c(OC)c2)[nH]c1=O`, the viability in experiment [1] is 95%; in experiment [3] it was 95% (inactive); in experiment [4], 84.6% (inactive); in experiment [5] it was 104% (inactive); in experiment [6] (setting [9]) it was 104%; in experiment [6] (setting [10]), 104%. In addition, the Her2 level in experiment [2] is 93.5% (inactive). Moreover, the differential viability (reversal) in experiment [6] (H69AR cells + 2 uM doxorubicin) is -0.29% (inactive). The inhibition in experiment [7] was -4.53% (inactive); in experiment [8], -2.26% (inactive).
With `COC(=O)Nc1ccc(C)cc1NC(=O)OC`, the viability was 86.5% in experiment [1]; 86.5% (inactive) in experiment [3]; 96.4% (inactive) in experiment [4]; 107% (inactive) in experiment [5]; 99.5% in experiment [6] (setting [9]); 107% in experiment [6] (setting [10]). The Her2 level in experiment [2] is 102% (inactive). In addition, the differential viability (reversal) in experiment [6] (H69AR cells + 2 uM doxorubicin) was 7.78% (inactive). For the same compound, the inhibition is 0.67% (inactive) in experiment [7] and -6.61% (inactive) in experiment [8].
With `O=C(Nc1ccc(N2CCOCC2)c(F)c1)c1ccncc1`, the viability in experiment [1] is 97%; in experiment [3], 97% (inactive); in experiment [4] it was 114% (inactive); in experiment [5], 96.6% (inactive); in experiment [6] (setting [9]), 84.2%; in experiment [6] (setting [10]), 96.6%. For the same compound, the Her2 level in experiment [2] was 99% (inactive). In addition, in experiment [6] (H69AR cells + 2 uM doxorubicin), the differential viability (reversal) is 12.5% (inactive). The figures for the inhibition in experiment [7] and in experiment [8] were -4.27% (inactive) and 1.64% (inactive), respectively.
`Cc1nc2cccc(C(=O)NC3CCCCC3)c2o1`: the viability is 100% in experiment [1]; 100% (inactive) in experiment [3]; 98.6% (inactive) in experiment [4]; 93.1% (inactive) in experiment [5]; 84.2% in experiment [6] (setting [9]); 93.1% in experiment [6] (setting [10]). In experiment [2], the Her2 level is 101% (inactive). The differential viability (reversal) in experiment [6] (H69AR cells + 2 uM doxorubicin) was 8.96% (inactive). Moreover, the inhibition in experiment [7] is -3.73% (inactive); in experiment [8] it was 7.05% (inactive).
On to `CCn1nc(C(=O)OCC(=O)c2cc(C)n(Cc3cccs3)c2C)c2ccccc2c1=O`, for which the viability in experiment [1] was 93.5%; in experiment [3], 93.5% (inactive); in experiment [4], 84.1% (inactive); in experiment [5] it was 83.6% (inactive); in experiment [6] (setting [9]), 93%; in experiment [6] (setting [10]), 83.6%. In addition, the Her2 level in experiment [2] is 93% (inactive). Besides, the differential viability (reversal) in experiment [6] (H69AR cells + 2 uM doxorubicin) was -9.39% (inactive). The figures for the inhibition in experiment [7] and in experiment [8] were -3.2% (inactive) and 26.6% (inactive), respectively.
As for `Cc1ccc2oc(C(=O)Nc3c(C)n(C)n(-c4ccccc4)c3=O)c(C)c2c1`, the viability is 84.5% in experiment [1]; 84.5% (inactive) in experiment [3]; 97.2% (inactive) in experiment [4]; 104% (inactive) in experiment [5]; 83.6% in experiment [6] (setting [9]); 104% in experiment [6] (setting [10]). For the same compound, the Her2 level in experiment [2] is 102% (inactive). Moreover, the differential viability (reversal) in experiment [6] (H69AR cells + 2 uM doxorubicin) was 20.3% (inactive). For the same compound, the inhibition in experiment [7] is -7.4% (inactive); in experiment [8], -10.3% (inactive).
As for `COc1cccc(C(=O)Nc2ccc(C)cc2)c1`, the viability in experiment [1] is 99%; in experiment [3], 99% (inactive); in experiment [4], 84.6% (inactive); in experiment [5], 92.3% (inactive); in experiment [6] (setting [9]) it was 88.3%; in experiment [6] (setting [10]), 92.3%. Besides, the Her2 level in experiment [2] was 102% (inactive). Further, the differential viability (reversal) in experiment [6] (H69AR cells + 2 uM doxorubicin) was 3.96% (inactive). Also, the inhibition in experiment [7] was -3.47% (inactive); in experiment [8] it was -7.46% (inactive).
As for `COc1ccc(CCNC(=O)c2ccc(N3CCCC3=O)cc2)cc1OC`, the viability is 102% in experiment [1]; 102% (inactive) in experiment [3]; 103% (inactive) in experiment [4]; 92.1% (inactive) in experiment [5]; 79.8% in experiment [6] (setting [9]); 92.1% in experiment [6] (setting [10]). For the same compound, the Her2 level in experiment [2] is 108% (inactive). For the same compound, the differential viability (reversal) in experiment [6] (H69AR cells + 2 uM doxorubicin) is 12.3% (inactive). In addition, the inhibition was -5.84% (inactive) in experiment [7] and 4.92% (inactive) in experiment [8].
`CCCn1c(=O)c2ccccc2n2c(SCCOc3ccccc3F)nnc12`: the viability in experiment [1] is 72%; in experiment [3], 72% (inactive); in experiment [4], 85.2% (inactive); in experiment [5] it was 88.8% (inactive); in experiment [6] (setting [9]) it was 70.7%; in experiment [6] (setting [10]), 88.8%. For the same compound, the Her2 level in experiment [2] was 102% (inactive). Also, the differential viability (reversal) in experiment [6] (H69AR cells + 2 uM doxorubicin) is 18.1% (inactive). Moreover, the inhibition is 2.08% (inactive) in experiment [7] and -6.72% (inactive) in experiment [8].
`CCOc1ccc2ccccc2c1C(=O)N1CCN(c2ccccc2)CC1`: the viability in experiment [1] is 95%; in experiment [3], 95% (inactive); in experiment [4], 47.3% (inactive); in experiment [5] it was 9.8% (active); in experiment [6] (setting [9]), 66.8%; in experiment [6] (setting [10]), 9.8%. In addition, the Her2 level in experiment [2] was 83.5% (inactive). The differential viability (reversal) in experiment [6] (H69AR cells + 2 uM doxorubicin) was -57% (inactive). Further, the inhibition was -2.8% (inactive) in experiment [7] and -10.6% (inactive) in experiment [8].
As to `COc1ccc(N2C(=O)CC(N3CCN(c4ccccc4F)CC3)C2=O)cc1` (stereo not given), the viability in experiment [1] was 88%; in experiment [3], 88% (inactive); in experiment [4], 91.1% (inactive); in experiment [5], 105% (inactive); in experiment [6] (setting [9]), 103%; in experiment [6] (setting [10]) it was 105%. Moreover, the Her2 level in experiment [2] was 98% (inactive). For the same compound, the differential viability (reversal) in experiment [6] (H69AR cells + 2 uM doxorubicin) was 2.14% (inactive). Moreover, the inhibition in experiment [7] is -1.07% (inactive); in experiment [8], 2.26% (inactive).
Consider `O=S(=O)(NCCSc1ccccc1)c1cccs1`, for which the viability in experiment [1] was 95%; in experiment [3], 95% (inactive); in experiment [4] it was 102% (inactive); in experiment [5] it was 86.4% (inactive); in experiment [6] (setting [9]), 74.6%; in experiment [6] (setting [10]) it was 86.4%. Further, the Her2 level in experiment [2] is 86% (inactive). Moreover, the differential viability (reversal) in experiment [6] (H69AR cells + 2 uM doxorubicin) is 11.9% (inactive). Moreover, the inhibition in experiment [7] was -6.49% (inactive); in experiment [8] it was -5.5% (inactive).
Consider `COc1ccc(Cl)cc1C(=O)n1nc(C)cc1C`, for which the viability in experiment [1] is 104%; in experiment [3] it was 104% (inactive); in experiment [4] it was 93% (inactive); in experiment [5], 94.6% (inactive); in experiment [6] (setting [9]) it was 93%; in experiment [6] (setting [10]), 94.6%. The Her2 level in experiment [2] was 112% (inactive). Moreover, the differential viability (reversal) in experiment [6] (H69AR cells + 2 uM doxorubicin) is 1.56% (inactive). Also, the figures for the inhibition in experiment [7] and in experiment [8] were 2.43% (inactive) and 9.17% (inactive), respectively.
In the case of `Cc1ccc(Cn2nnc3c(=O)n(CC(=O)NCC4CCCO4)cnc32)cc1` (stereo not given), the viability in experiment [1] was 97%; in experiment [3], 97% (inactive); in experiment [4], 105% (inactive); in experiment [5], 104% (inactive); in experiment [6] (setting [9]), 90.4%; in experiment [6] (setting [10]), 104%. Moreover, the Her2 level in experiment [2] is 88.5% (inactive). Further, in experiment [6] (H69AR cells + 2 uM doxorubicin), the differential viability (reversal) is 13.4% (inactive). Also, the inhibition in experiment [7] is -6.05% (inactive); in experiment [8], -0.79% (inactive).
